Drawing on ChEMBL document CHEMBL3045713, “The fungicidal terpenoids and essential oil from Litsea cubeba in Tibet” (Molecules, 2010), this text covers inhibition for three compounds.

Holding throughout (type): functional
Experiment [1] concerns Pseudocercospora musae. The experiment is described as follows: Fungicidal activity against Pseudocercospora musae assessed as inhibition of mycelium growth at 272 uM at 25 +/- 0.5 degC. The essentials:
(§1)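 Mycelium growth rate test. Test sample dissolved in acetone and mixed into potato dextrose agar at the stated concentration, then fungal mycelial cakes were placed on the plates. Acetone served as blank and carbendazim as positive control. Plates were incubated at 25 ± 0.5 °C until the blank grew completely. Colony diameters were then measured, and inhibitory ratio was calculated against the blank mean. Three replicates were run.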

Experiment [2] relates to Phytophthora infestans. The experiment in a line: Fungicidal activity against Phytophthora infestans assessed as inhibition of mycelium growth at 272 uM at 25 +/- 0.5 degC. The method, boiled down: as §1
Experiment [3] relates to Colletotrichum gloeosporioides. The experiment is described as follows: Fungicidal activity against Colletotrichum gloeosporioides assessed as inhibition of mycelium growth at 272 uM at 25 +/- 0.5 degC. The essentials:
as §1

For experiment [4], the system named is Fusarium oxysporum. The experiment in a line: Fungicidal activity against Fusarium oxysporum assessed as inhibition of mycelium growth at 272 uM at 25 +/- 0.5 degC. The method, boiled down:
as §1

In experiment [5] the test system is Fusarium graminearum. The experiment is described as follows: Fungicidal activity against Fusarium graminearum assessed as inhibition of mycelium growth at 272 uM at 25 +/- 0.5 degC. The method, boiled down:
as §1

The test system of experiment [6] is Alternaria mali. The experiment is described as follows: Fungicidal activity against Alternaria mali assessed as inhibition of mycelium growth at 272 uM at 25 +/- 0.5 degC. The method, boiled down: as §1
Experiment [7] relates to Fusarium verticillioides. The experiment is described as follows: Fungicidal activity against Fusarium verticillioides assessed as inhibition of mycelium growth at 272 uM at 25 +/- 0.5 degC. The method, boiled down:
as §1

Experiment [8] concerns Thanatephorus cucumeris. The experiment is described as follows: Fungicidal activity against Thanatephorus cucumeris assessed as inhibition of mycelium growth at 272 uM at 25 +/- 0.5 degC. The essentials:
as §1

Experiment [9] concerns Botrytis cinerea. The experiment is described as follows: Fungicidal activity against Botryotinia fuckeliana assessed as inhibition of mycelium growth at 272 uM at 25 +/- 0.5 degC. The method, boiled down: as §1
A further experiment deals with Verticillium dahliae. The experiment in a line: Fungicidal activity against Verticillium dahliae assessed as inhibition of mycelium growth at 272 uM at 25 +/- 0.5 degC. The method, boiled down: as §1
Experiment [10] concerns Sclerotinia sclerotiorum. The experiment is described as follows: Fungicidal activity against Sclerotinia sclerotiorum assessed as inhibition of mycelium growth at 272 uM at 25 +/- 0.5 degC. The method, boiled down:
as §1

The test system of experiment [11] is Alternaria alternata. The experiment is described as follows: Fungicidal activity against Alternaria alternata assessed as inhibition of mycelium growth at 272 uM at 25 +/- 0.5 degC. The essentials: as §1
Experiment [12] deals with Colletotrichum lindemuthianum. The experiment in a line: Fungicidal activity against Colletotrichum lindemuthianum assessed as inhibition of mycelium growth at 272 uM at 25 +/- 0.5 degC. The method, boiled down:
as §1

Experiment [13] relates to Botrytis cinerea. The experiment in a line: Fungicidal activity against Botryotinia fuckeliana assessed as inhibition of mycelium growth at 52 uM at 25 +/- 0.5 degC. The method, boiled down:
as §1

The subject of experiment [14] is Fusarium graminearum. The experiment is described as follows: Fungicidal activity against Fusarium graminearum assessed as inhibition of mycelium growth at 52 uM at 25 +/- 0.5 degC. The method, boiled down:
as §1

The subject of experiment [15] is Phytophthora infestans. The experiment in a line: Fungicidal activity against Phytophthora infestans assessed as inhibition of mycelium growth at 52 uM at 25 +/- 0.5 degC. The essentials: as §1
Experiment [16] has as its system Sclerotinia sclerotiorum. The experiment in a line: Fungicidal activity against Sclerotinia sclerotiorum assessed as inhibition of mycelium growth at 52 uM at 25 +/- 0.5 degC. The essentials: as §1
For experiment [17], the system named is Fusarium oxysporum. The experiment in a line: Fungicidal activity against Fusarium oxysporum assessed as inhibition of mycelium growth at 52 uM at 25 +/- 0.5 degC. The essentials:
as §1

In experiment [18] the test system is Thanatephorus cucumeris. The experiment is described as follows: Fungicidal activity against Thanatephorus cucumeris assessed as inhibition of mycelium growth at 52 uM at 25 +/- 0.5 degC. The essentials: as §1
Experiment [19] deals with Fusarium verticillioides. The experiment is described as follows: Fungicidal activity against Fusarium verticillioides assessed as inhibition of mycelium growth at 52 uM at 25 +/- 0.5 degC. The essentials: as §1
Experiment [20] relates to Alternaria mali. The experiment is described as follows: Fungicidal activity against Alternaria mali assessed as inhibition of mycelium growth at 52 uM at 25 +/- 0.5 degC. The essentials:
as §1

Experiment [21] relates to Colletotrichum gloeosporioides. The experiment in a line: Fungicidal activity against Colletotrichum gloeosporioides assessed as inhibition of mycelium growth at 52 uM at 25 +/- 0.5 degC. The method, boiled down: as §1
Experiment [22] relates to Fusarium oxysporum. The experiment in a line: Fungicidal activity against Fusarium oxysporum assessed as inhibition of mycelium growth at 588 uM at 25 +/- 0.5 degC. The method, boiled down:
as §1

Experiment [23] deals with Thanatephorus cucumeris. The experiment is described as follows: Fungicidal activity against Thanatephorus cucumeris assessed as inhibition of mycelium growth at 588 uM at 25 +/- 0.5 degC. The essentials:
as §1

Experiment [24] has as its system Pseudocercospora musae. The experiment in a line: Fungicidal activity against Pseudocercospora musae assessed as inhibition of mycelium growth at 588 uM at 25 +/- 0.5 degC. The method, boiled down:
as §1

Experiment [25] relates to Sclerotinia sclerotiorum. The experiment in a line: Fungicidal activity against Sclerotinia sclerotiorum assessed as inhibition of mycelium growth at 588 uM at 25 +/- 0.5 degC. The method, boiled down: as §1
For experiment [26], the system named is Botryosphaeria berengeriana. The experiment in a line: Fungicidal activity against Botryosphaeria berengeriana assessed as inhibition of mycelium growth at 588 uM at 25 +/- 0.5 degC. The method, boiled down:
as §1

Experiment [27] deals with Colletotrichum gloeosporioides. The experiment is described as follows: Fungicidal activity against Colletotrichum gloeosporioides assessed as inhibition of mycelium growth at 588 uM at 25 +/- 0.5 degC. The essentials:
as §1

In experiment [28] the test system is Alternaria alternata. The experiment is described as follows: Fungicidal activity against Alternaria alternata assessed as inhibition of mycelium growth at 588 uM at 25 +/- 0.5 degC. The essentials:
as §1

What is called inhibition is the change of the read-out against control, counted positive when it falls. On to `CC1=CC(=O)O[C@@H](C(C)(C)O)CC1`, for which the inhibition at 272 µM with Pseudocercospora musae [1] came to 65.5%; in the experiment on Phytophthora infestans [2] it was 66.4%; in experiment [3], 71.1%; in the experiment on Fusarium oxysporum [4] it was 53.5%; in the experiment with Fusarium graminearum [5] it was 73.8%; in the experiment on Alternaria mali [6], 66%. Moreover, the inhibition at 272 µM turned out to be 55.6% in the experiment with Fusarium verticillioides [7]; 80.2% in the experiment with Thanatephorus cucumeris [8]; 72% in the experiment with Botrytis cinerea [9]; 66.6% in the experiment with Verticillium dahliae; 81.8% with Sclerotinia sclerotiorum [10]; 70.9% in the experiment on Alternaria alternata [11]. For the same compound, the inhibition at 272 µM in experiment [12] turned out to be 62.3%.

Consider `COC(=O)Nc1nc2ccccc2[nH]1` [CARBENDAZIM], for which the inhibition at 52 µM in the experiment with Botrytis cinerea [13], with Fusarium graminearum [14], in the experiment on Phytophthora infestans [15], with Sclerotinia sclerotiorum [16], with Fusarium oxysporum [17] and in the experiment on Thanatephorus cucumeris [18] was 100% each time. Moreover, the inhibition at 52 µM (in the experiment with Fusarium verticillioides [19]; in the experiment on Alternaria mali [20]; in experiment [21]) was 100% each time.

Consider `C/C(=C\C=C\C(C)(C)O)C(=O)O` [LITSEACUBEBIC ACID], for which the inhibition at 588 µM is 56.7% in the experiment on Fusarium oxysporum [22]; 76.8% with Thanatephorus cucumeris [23]; 78.9% in the experiment with Pseudocercospora musae [24]; 86.7% with Sclerotinia sclerotiorum [25]; 59.2% in experiment [26]; 71.2% in [27]. Also, in the experiment on Alternaria alternata [28], the inhibition at 588 µM amounted to 57.8%.
